Assay results from ChEMBL document CHEMBL4138050, “Discovery of selective cystathionine β-synthase inhibitors by high-throughput screening with a fluorescent thiol probe” (Medchemcomm, 2017).
Activity calls are given as the source filed them. The rule behind the calls is not given here.

Key:
[1] = target: T1, Cystathionine beta-synthase (Homo sapiens, UniProt P35520); assay: Inhibition of full-length GST-fused human CBS using cysteine/homocysteine as substrate assessed as decrease in H2S production preincubated for 3 mins in presence of homocysteine and lead nitrate followed by cysteine addition
T1 sequence (P35520 whole entry): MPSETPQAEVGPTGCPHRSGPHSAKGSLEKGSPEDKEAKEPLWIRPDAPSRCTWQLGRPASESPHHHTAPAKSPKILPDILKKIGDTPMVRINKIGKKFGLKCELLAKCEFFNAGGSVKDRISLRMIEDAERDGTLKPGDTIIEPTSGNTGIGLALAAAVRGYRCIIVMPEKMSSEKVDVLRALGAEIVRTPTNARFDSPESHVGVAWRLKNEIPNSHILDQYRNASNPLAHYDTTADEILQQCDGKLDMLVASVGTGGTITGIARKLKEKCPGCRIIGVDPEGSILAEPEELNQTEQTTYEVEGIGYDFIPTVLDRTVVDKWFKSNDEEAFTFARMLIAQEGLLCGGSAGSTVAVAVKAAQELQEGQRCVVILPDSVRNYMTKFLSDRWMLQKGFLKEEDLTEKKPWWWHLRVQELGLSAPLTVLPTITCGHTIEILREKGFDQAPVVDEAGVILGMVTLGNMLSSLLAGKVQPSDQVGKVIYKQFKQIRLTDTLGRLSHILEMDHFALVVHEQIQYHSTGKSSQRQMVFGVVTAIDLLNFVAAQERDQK
Summary of the method: (§1)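 The H2S-producing activity of the purified human enzyme was measured with cysteine and homocysteine as substrates in 50 mM HEPES, pH 7.4, with 0.4 mM lead nitrate (lead sulfide read-out).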

[2] = target: T2, Cystathionine gamma-lyase (Homo sapiens, UniProt P32929); assay: Inhibition of N-terminal His-tagged CSE extracted from human HepG2 cells expressed in Escherichia coli BL21 (DE3) using cysteine as substrate assessed as decrease in H2S production preincubated for 3 mins in presence of lead nitrate followed by cysteine addition; summary of the method: as §1
[3] = target: T3, Cystathionine beta-synthase (Homo sapiens) (UniProt P35520); assay: Reversible inhibition of full-length GST-fused human CBS using cysteine/homocysteine as substrate assessed as decrease in H2S production at 100 uM preincubated for 1 hr followed by ultrafiltration for 5 times
T3 sequence (whole entry): T1 sequence (P35520 whole entry)

HT-29 = assay: Antiproliferative activity against human HT-29 cells assessed as decrease in cell viability after 24 hrs by CCK8 assay; format: functional, cell-based; conditions: HT-29, 24 h
Summary of the method: (§2)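 Viability of HT29 colon cancer cells and of NCM356 normal colon mucosal epithelial cells was measured across a concentration range and expressed relative to the control group. IC50 was taken from the dose–response curve. For HT29, values are means ± SD with n = 6.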

Homo sapiens = species: Homo sapiens; assay: Selectivity ratio of IC50 for N-terminal His-tagged CSE extracted from human HepG2 cells expressed in Escherichia coli BL21 (DE3) using cysteine as substrate assessed as decrease in H2S production to IC50 for full-length GST-fused human CBS using cysteine/homocysteine as substrate assessed as decrease in H2S production
[4] = target: T2, Cystathionine gamma-lyase; assay: Inhibition of N-terminal His-tagged CSE extracted from human HepG2 cells expressed in Escherichia coli BL21 (DE3) using methylcysteine as substrate measured for 10 mins by CPM probe-based fluorescence assay
Summary of the method: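 Methanethiol release by purified human CSE was monitored continuously with 10 mM methylcysteine as substrate in 50 mM HEPES, pH 7.4. Thiol was trapped by the CPM fluorescent probe and read at 460 nm (excitation 400 nm). IC50 was taken from the dose–response curve.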

[5] = target: T1, Cystathionine beta-synthase; assay: Inhibition of full-length GST-fused human CBS using methylcysteine as substrate measured for 10 mins by CPM probe-based fluorescence assay
Summary of the method: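 Enzyme source: full-length wild-type hCBS, 2 μg per reaction. Substrate: 10 mM methylcysteine. Buffer: 50 mM HEPES, pH 7.4, with 15 μM CPM thiol probe. Read-out: CH3SH release, followed as fluorescence at 460 nm (excitation 400 nm) over 600 s. Screening positive control: 100 μM AOAA. Secondary screen: compounds at 50 μM.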

[6] = Antiproliferative activity against human NCM356 cells assessed as decrease in cell viability after 24 hrs by CCK8 assay; format: cell-based; summary of the method: as §2
[7] = Selectivity index, ratio of IC50 for human NCM356 cells to IC50 for human HT-29 cells; format: toxicity; conditions: NCM356 cells versus HT-29 cells

T2 sequence (P32929 whole entry, the tested form may be a part): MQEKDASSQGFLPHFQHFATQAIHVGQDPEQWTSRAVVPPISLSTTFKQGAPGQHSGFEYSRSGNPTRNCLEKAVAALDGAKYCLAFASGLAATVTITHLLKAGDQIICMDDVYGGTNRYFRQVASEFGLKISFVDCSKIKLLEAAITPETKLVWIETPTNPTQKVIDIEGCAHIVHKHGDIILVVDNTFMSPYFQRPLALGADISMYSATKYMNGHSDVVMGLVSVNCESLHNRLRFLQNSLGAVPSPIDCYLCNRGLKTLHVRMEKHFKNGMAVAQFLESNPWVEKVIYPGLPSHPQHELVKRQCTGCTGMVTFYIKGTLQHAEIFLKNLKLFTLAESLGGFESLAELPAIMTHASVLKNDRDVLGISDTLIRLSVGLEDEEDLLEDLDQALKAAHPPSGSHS

| SMILES | IC50 [1] [µM] | inhibition [2] | inhibition [3] | IC50 (HT-29) [µM] | IC50 [2] [µM] | Ratio IC50 (Homo sapiens) | IC50 [4] [µM] | IC50 [5] [µM] | IC50 [6] [µM] | selectivity ratio [7] |
| --- | --- | --- | --- | --- | --- | --- | --- | --- | --- | --- |
| Oc1ccc(-c2oc3cc(O)cc4c3c2-c2cc(O)cc3c2[C@H](c2cc(O)cc5c2[C@@H]4[C@H](c2ccc(O)cc2)O5)[C@@H](c2ccc(O)cc2)O3)cc1 | 5.9 | Active | Active | – | – | – | – | – | – | – |
| C[C@@H]1O[C@@H](Oc2c(-c3ccc(O)cc3)oc3cc(O)cc(O)c3c2=O)[C@H](OC(=O)/C=C\c2ccc(O)cc2)[C@H](O)[C@H]1OC(=O)/C=C\c1ccc(O)cc1 | 6.2 | – | Active | 1.5 to 13.5 | > 400 | – | – | – | – | – |
| O=C(CCCCCCCCc1ccccc1)c1c(O)cc(O)cc1O | 8.1 | – | Active | – | – | > 10 | – | – | – | – |
| Oc1cc(O)cc(CCC/C=C\CCCCCCCCCc2cc(O)cc(O)c2)c1 | 7.4 | – | Active | – | – | > 10 | – | – | – | – |
| NOCC(=O)O [CARBOXYMETHOXYLAMINE] | 4 | – | – | 140 | 4 | – | 0.57 | 1 | 800 | – |
| O=c1cc(-c2ccc(O)cc2)oc2c(-c3c(O)cc(O)c4c(=O)cc(-c5ccc(O)cc5)oc34)c(O)cc(O)c12 [CUPRESSUFLAVONE] | 11.5 | – | Active | ≥ 50 | > 400 | – | – | – | – | – |
| Cc1cc(O)c2c(=O)c3c(O)cc(O)c4c5c(O)cc(O)c6c(=O)c7c(O)cc(C)c8c1c2c(c34)c(c78)c65 [HYPERICIN] | 3.1 | – | Active | – | – | > 10 | – | – | – | – |
| O=c1c(O)c(-c2cc(O)c(O)c(O)c2)oc2cc(O)cc(O)c12 [MYRICETIN] | 18.8 | Active | Active | – | – | – | – | – | – | – |
| COc1ccc(-c2cc(=O)c3c(O)cc(O)c(-c4cc(-c5cc(=O)c6c(O)cc(O)cc6o5)ccc4O)c3o2)cc1 [PODOCARPUSFLAVONE A] | 8.9 | – | Active | 7.9 | > 400 | – | – | – | 36 | 5 |
| COc1ccc([C@H]2Oc3cc(O)cc(O)c3C(=O)[C@@H]2[C@H]2C(=O)c3c(O)cc(O)cc3O[C@@H]2c2ccc(O)cc2)cc1 [SIKOKIANIN C] | 9.2 | – | Active | 1.5 | > 400 | – | – | – | 19 | 10 |
